Source: PubChem (several laboratories)
Rows were chosen to be rich in hits. Some 2.2% of all compounds tested hit in one or more screens of this group.
NR2E3 ag-1 – agonists of human NR2E3 nuclear receptor. Q9Y5X4. CHO-S Gal4-NCOR/VP16-NR2E3 two-hybrid, luciferase. inhibition of corepressor binding, % at 3.98 µM. hit rate 0.35% among 360,000;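 active = inhibition above the mean of all tested compounds plus 3 SD, cut at about 70% in these data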;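 also: higher means lower luciferase signal from less NR2E3 corepressor binding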
Target sequence (Q9Y5X4 whole entry, looked up, the tested form may be a part): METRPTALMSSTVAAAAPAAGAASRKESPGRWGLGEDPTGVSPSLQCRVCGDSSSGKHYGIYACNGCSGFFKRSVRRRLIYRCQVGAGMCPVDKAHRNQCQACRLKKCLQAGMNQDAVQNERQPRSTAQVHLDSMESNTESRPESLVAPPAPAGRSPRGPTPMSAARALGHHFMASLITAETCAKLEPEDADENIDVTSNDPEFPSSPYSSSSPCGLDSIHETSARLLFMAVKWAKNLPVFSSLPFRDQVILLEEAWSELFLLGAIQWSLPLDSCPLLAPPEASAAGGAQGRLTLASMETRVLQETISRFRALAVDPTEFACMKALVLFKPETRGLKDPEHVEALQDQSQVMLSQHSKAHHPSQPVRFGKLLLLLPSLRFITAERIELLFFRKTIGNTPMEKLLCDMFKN
GAA850 FXN act – increases GAA850 frataxin promoter reporter activity; activation, % at 6 µM; hit rate 0.56% among 360,000; AID 540364; HEK293 lucGAA850 FXN promoter luciferase reporter, 24 h; percent of 10 µM SAHA response;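 active = activation above the average of all compounds screened plus 3 SD, cutoff fixed separately per campaign, cut at about 7.5% in these data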
GalR3 antag – antagonists of human GalR3. O60755. HEK293 GalR3-CNG cAMP membrane potential fluorescence; galR3 body fused to GalR1 C-terminus. inhibition, % at 3 µM. hit rate 0.44% among 360,000. AID 651719;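 active = inhibition above the screen-wide average plus 3 SD, cut at about 13% in these data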;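 also: forskolin and galanin both at EC90 stimulate the cells; cAMP rise reported by CNG channel membrane potential dye signal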
Target sequence (O60755 1-299 limits assumed): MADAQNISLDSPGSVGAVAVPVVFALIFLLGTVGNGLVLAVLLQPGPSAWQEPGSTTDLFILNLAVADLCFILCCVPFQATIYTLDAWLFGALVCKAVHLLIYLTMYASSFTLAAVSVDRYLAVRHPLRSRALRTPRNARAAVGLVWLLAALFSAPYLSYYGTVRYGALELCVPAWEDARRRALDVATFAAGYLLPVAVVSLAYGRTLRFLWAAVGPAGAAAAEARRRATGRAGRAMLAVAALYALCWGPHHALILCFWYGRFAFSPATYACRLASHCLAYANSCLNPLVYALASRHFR
NR2E3 ag-2 – NR2E3 (human) agonism; inhibition of corepressor binding, % at 4.78 µM; hit rate 0.12% among 320,000; GST-NR2E3/biotin-RetCOR TR-FRET, 1536-well; Q9Y5X4;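 active = percent inhibition above the cutoff of mean plus 3 SD of all tested compounds, set per screening campaign, cut at about 20% in these data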
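system = GST-tagged NR2E3 plus biotinylated RetCOR corepressor | input = 1.35 nM GST-NR2E3 | also added = 7 nM biotin-RetCOR | schedule = 5 h incubation at 4 °C | measured by = TR-FRET with europium anti-GST and streptavidin-D2, 340 nm excitation | read-out = percent loss of FRET ratio relative to control wells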
V-ATPase pHluor – alters yeast V-ATPase proton transport; S. cerevisiae, pHLuorin cytosolic pH fluorescence; response, % at 10 µM; AID 504577; hit rate 0.37% among 350,000; in the data active = response mostly above about 7.3%, no sharp cut-off; inactive = mostly below about 5.4%; also: actives read high
HIV Env fusion – inhibitors of HIV Env-mediated cell fusion; HeLa-JRFL Env/CEM21 cell fusion, luciferase; inhibition, % at 12.3 µM; hit rate 1.1% among 360,000; AID 651610;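 active = mean replicate inhibition score of at least 50 and every replicate individually at or above 50; inconclusive = only one of the two criteria met; inactive = mean below 50 and not all replicates reaching 50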
NR2E3 ag confirm – NR2E3 agonism confirmed in two-hybrid assay | CHO-S mammalian two-hybrid NR2E3-NCOR, luciferase luminescence | shares compounds with NR2E3 ag-1 | inhibition, % at 3.98 µM | hit rate 51% among 2,300 | AID 624378;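 active = average inhibition above a cutoff equal to the mean inhibition of all tested compounds plus one SD, cut at about 70% in these data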
VP16 counter – reduces GAL4-VP16 reporter signal in NR2E3 counterscreen; shares compounds with NR2E3 ag-1; CHO-S GAL4-VP16 luciferase reporter, luminescence; inhibition, % at 3.98 µM; hit rate 29% among 2,300; AID 624379;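 active = mean inhibition above a cutoff equal to the average over all tested compounds plus one standard deviation, cut at about 70% in these data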;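 also: luciferase from a UAS reporter driven by GAL4-VP16 transactivation; higher means less reporter light so more repression of VP16 activity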
Hits are given with their value; 0 = inactive; ? = inconclusive; - = not tested or not shown.

SMILES	NR2E3 ag-1	GAA850 FXN act	GalR3 antag	NR2E3 ag-2	V-ATPase pHluor	HIV Env fusion	NR2E3 ag confirm	VP16 counter
COc1cc(-c2coc3c(C(=O)NCc4ccc(OC)c(OC)c4)cccc23)ccc1O	0	0	0	-	-	0	0	0
CN1CCN(C(=O)C[C@H]2CC[C@@H](NC(=O)Cc3ccccn3)[C@@H](CO)O2)CC1	-	-	-	-	-	0	-	-
CO[C@@H]1CN(C)C(=O)c2cc(NC(=O)Nc3cccc(F)c3)ccc2OC[C@@H](C)N(C(=O)C2CC2)C[C@@H]1C	-	-	-	-	-	0	-	-
Cc1ccc(NC(=O)Cc2ccccc2Cl)cc1S(=O)(=O)N(C)C	0	0	0	0	0	-	-	-
O=C(NCc1cccnc1)c1ccc(-c2ccc(F)c(F)c2)c2ccoc12	76	0	0	-	-	0	96	76
Nc1cc(S(=O)(=O)Nc2cc(Cl)ccc2Cl)ccc1N1CCOCC1	0	0	0	0	0	0	0	0
C[C@@H]1CN([C@@H](C)CO)C(=O)c2cc(C3=CCCCC3)cnc2O[C@H]1CN(C)C(=O)c1ccc2c(c1)OCO2	-	-	-	-	-	0	-	-
C[C@H](CO)N1C[C@H](C)[C@H](CN(C)Cc2ccc(C(F)(F)F)cc2)Oc2ccc(NC(=O)CCCN(C)C)cc2C1=O	-	-	-	-	-	0	-	-
CCCOC(=O)c1ccc(Oc2cn[nH]c2-c2ccc(O)cc2O)cc1	0	0	0	0	0	0	0	0
COc1ccc(S(=O)(=O)N(C)C[C@H]2Oc3c(NS(C)(=O)=O)cccc3C(=O)N([C@H](C)CO)C[C@H]2C)cc1	-	-	-	-	-	0	-	-
N#CCc1c(C#N)c(N)nc(N2CCCC(CO)C2)c1C#N (stereo not given)	0	0	0	0	0	0	-	-
COc1ccc(S(=O)(=O)N(C)C[C@@H]2Oc3ccc(NC(=O)Nc4ccccc4)cc3CC(=O)N([C@H](C)CO)C[C@H]2C)cc1	-	-	-	-	-	0	-	-
Cc1ccc(S(=O)(=O)Nc2ccc3c(c2)C(=O)N([C@@H](C)CO)C[C@@H](C)[C@H](CN(C)C(=O)Nc2ccccc2)OCCCC[C@@H](C)O3)cc1	-	-	-	-	-	0	-	-
COc1ccc(Nc2nc(N3CCCC3)c3ccccc3n2)cc1	0	0	0	0	0	-	0	0
CN(C)c1ccc(/C=C/c2ccc3c4ccccc4ccc3[n+]2-c2ccccc2)cc1	100.7	0	17.5	-	0	0	99.0	89.8
CCOC(=O)c1cnc(-n2nc(C)cc2C)nc1NCCc1ccccc1	86	0	0	0	0	0	0	0
Cc1cccc(CS(=O)(=O)c2ncc(Cl)c(C(=O)Nc3c(C)cccc3C)n2)c1	0	0	0	0	0	0	-	-
Cc1ccc(S(=O)(=O)NCCC2=CCCCC2)cc1C(N)=O	75	0	0	0	0	0	84	0
CC1(c2ccc3ccccc3c2)NC(=O)N(CC(=O)N2CCN(Cc3ccc(C#N)cc3)CC2)C1=O (stereo not given)	105	0	-	-	0	-	90	80
COc1cccc(CNc2nc(NCc3ccccc3)nc3ccsc23)c1	0	0	0	-	-	0	0	0
CCCCOc1ccc(S(=O)(=O)Nc2ccc(NC(C)=O)cc2)cc1	70.2	0	0	0	0	0	0	0
S=C(NN=C(c1ccccc1)c1ccccn1)N(Cc1ccccn1)Cc1ccccn1	92.2	0	0	-	0	76.2	99.6	78.7
CN(C(=O)OC(C)(C)C)c1ccc(-c2nc3ccccc3s2)cc1	89.1	0	0	0	0	57.2	85.5	77.5
COc1ccccc1CNc1ncnc2cc(Cl)ccc12	0	0	0	-	0	0	-	-
CCN(CC(=O)Nc1ccc(NC(C)=O)cc1)C(=O)C1(c2ccc(Cl)cc2)CCC1	0	0	0	-	0	0	0	0
SMILES	NR2E3 ag-1	GAA850 FXN act	GalR3 antag	NR2E3 ag-2	V-ATPase pHluor	HIV Env fusion	NR2E3 ag confirm	VP16 counter
CCCCCCC(=O)N1C/C=C\C(c2ccc(OC)cc2)N(Cc2ccc(F)cc2)C(=O)C1 (stereo not given)	0	0	0	0	0	0	0	0
CCOC(=O)c1cnc(-n2nc(C)cc2C)nc1NC1CCCC1	94	0	0	0	0	0	0	0
COc1cc(F)cc(-c2ccc3c(c2)c(-c2cccs2)c(-c2cc(OC)cc(OC)c2)n3C)c1	0	0	0	0	0	0	-	-
COc1cccc(CNc2nc(NCC3CC3)nc3ccsc23)c1	84.4	0	0	-	-	0	0	0
C[C@H](CO)N1C[C@H](C)[C@@H](CN(C)CC2CC2)Oc2ccc(NC(=O)Cn3cnnn3)cc2CC1=O	-	-	-	-	-	0	-	-
CC(=O)/C=C\c1ccccc1OC(=O)c1cc2ccccc2oc1=O	0	0	0	0	0	0	-	-
O=C(NNc1ccccc1)C(=O)NNc1ccccc1	0	0	0	-	0	0	0	0
O=C(C(=Cc1ccccc1)CN1CCCCC1)c1ccccc1	93.3	0	0	-	0	0	101.1	0
Cc1cc(C)cc(NC(=O)CCc2nc3sc4c(c3c(=O)[nH]2)CCCC4)c1	83.9	0	0	0	0	-	96.2	0
O=C(NCC1(c2ccccc2)CCOCC1)c1ccc(Br)o1	0	0	0	0	0	-	-	-
CC(=O)c1ccc(S(=O)(=O)N2CCN(c3ccnc4cc(Cl)ccc34)CC2)cc1	0	0	0	-	-	0	0	0
COc1ccc(NC(=O)Nc2ccc3c(c2)C(=O)N([C@H](C)CO)C[C@H](C)[C@@H](CN(C)S(=O)(=O)c2ccc(F)cc2)OCCCC[C@H](C)O3)cc1	-	-	-	-	-	0	-	-
CC1CCCN(C(=O)COc2ccc3c(c2)OCO3)C1 (stereo not given)	0	0	0	0	0	0	-	-
CC[n+]1c(/C=C2\Sc3ccccc3N2C)ccc2cccc(C)c21	86	0	0	-	0	77	100	81
C[C@@H]1CN([C@H](C)CO)C(=O)Cc2cc(NC(=O)CCCCCC(=O)Nc3ccccc3N)ccc2O[C@H]1CN(C)CC1CCCCC1	-	-	-	-	-	0	-	-
CC(=O)C1=C(c2ccc(Br)cc2)C(=O)c2ccccc2C1=O	103	0	0	0	0	141	99	92
Cc1ccccc1Nc1c(-c2ccccn2)nc2ccccn12	76	0	0	0	0	0	0	0
C[C@H](O)C#Cc1cnc2c(c1)C(=O)N([C@@H](C)CO)C[C@H](C)[C@@H](CN(C)C(=O)Cc1ccncc1)O2	-	-	-	-	-	0	-	-
COc1ccc(NS(=O)(=O)c2ccc(C(=O)N3CCCCCC3)cc2)cc1	75.6	0	0	-	0	0	0	0
O=C(Nc1ccccc1)Nc1cc(OCC(F)(F)F)cc(OCC(F)(F)F)c1	0	0	0	-	0	62	0	0
CCN(CC)c1ccc(Nc2nc(N3CCOCC3)c3ccccc3n2)cc1	72.5	0	0	0	0	56.8	74.5	0
O=C(C1CCC(CNS(=O)(=O)c2cccc3nsnc23)CC1)N1CC=C(c2ccccc2)CC1 (stereo not given)	0	0	0	0	0	0	87.8	0
N#C/C(=C\c1cccnc1)c1nc2ccccc2[nH]1	0	0	0	0	0	0	-	-
